{"source": "ChEMBL document CHEMBL2150931", "about": "“Design, synthesis, and biological activity of a novel series of human sirtuin-2-selective inhibitors” (J Med Chem, 2012)", "key": {"Histone deacetylase 1": {"molecular_target": "Histone deacetylase 1 (Homo sapiens, UniProt Q13547)", "sequence (Q13547 whole entry)": "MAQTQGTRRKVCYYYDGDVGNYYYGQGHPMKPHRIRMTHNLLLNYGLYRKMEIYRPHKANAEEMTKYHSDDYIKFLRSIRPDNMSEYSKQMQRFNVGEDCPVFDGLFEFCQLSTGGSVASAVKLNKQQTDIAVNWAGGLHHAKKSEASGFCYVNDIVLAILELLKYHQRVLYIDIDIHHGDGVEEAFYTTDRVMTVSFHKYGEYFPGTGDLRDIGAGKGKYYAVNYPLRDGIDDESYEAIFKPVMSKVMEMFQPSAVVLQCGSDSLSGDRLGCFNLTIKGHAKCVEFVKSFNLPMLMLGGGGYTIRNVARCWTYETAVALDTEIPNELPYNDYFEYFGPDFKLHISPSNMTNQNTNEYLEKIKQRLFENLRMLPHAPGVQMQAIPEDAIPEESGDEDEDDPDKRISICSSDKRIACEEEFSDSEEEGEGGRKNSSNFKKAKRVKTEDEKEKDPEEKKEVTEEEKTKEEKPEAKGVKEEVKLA", "assay": "Inhibition of HDAC1"}, "Cytochrome P450 2D6": {"molecular_target": "Cytochrome P450 2D6 (Homo sapiens, UniProt P10635)", "sequence (P10635 whole entry)": "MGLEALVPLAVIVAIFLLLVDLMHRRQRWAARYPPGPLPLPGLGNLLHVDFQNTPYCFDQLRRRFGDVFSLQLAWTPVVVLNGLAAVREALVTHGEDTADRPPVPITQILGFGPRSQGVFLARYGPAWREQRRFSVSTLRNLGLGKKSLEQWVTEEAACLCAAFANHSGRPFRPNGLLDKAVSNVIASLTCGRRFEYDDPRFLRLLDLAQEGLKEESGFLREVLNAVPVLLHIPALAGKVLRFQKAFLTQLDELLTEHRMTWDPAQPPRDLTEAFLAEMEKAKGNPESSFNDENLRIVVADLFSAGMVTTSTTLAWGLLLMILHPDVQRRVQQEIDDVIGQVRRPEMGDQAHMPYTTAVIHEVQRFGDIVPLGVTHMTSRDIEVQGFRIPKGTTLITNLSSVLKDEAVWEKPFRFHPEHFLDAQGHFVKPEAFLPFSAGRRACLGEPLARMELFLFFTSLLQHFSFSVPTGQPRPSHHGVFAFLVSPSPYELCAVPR", "assay": "Inhibition of CYP2D6", "type": "ADME"}, "Histone deacetylase 5": {"molecular_target": "Histone deacetylase 5 (Homo sapiens, UniProt Q9UQL6)", "sequence (Q9UQL6 whole entry)": "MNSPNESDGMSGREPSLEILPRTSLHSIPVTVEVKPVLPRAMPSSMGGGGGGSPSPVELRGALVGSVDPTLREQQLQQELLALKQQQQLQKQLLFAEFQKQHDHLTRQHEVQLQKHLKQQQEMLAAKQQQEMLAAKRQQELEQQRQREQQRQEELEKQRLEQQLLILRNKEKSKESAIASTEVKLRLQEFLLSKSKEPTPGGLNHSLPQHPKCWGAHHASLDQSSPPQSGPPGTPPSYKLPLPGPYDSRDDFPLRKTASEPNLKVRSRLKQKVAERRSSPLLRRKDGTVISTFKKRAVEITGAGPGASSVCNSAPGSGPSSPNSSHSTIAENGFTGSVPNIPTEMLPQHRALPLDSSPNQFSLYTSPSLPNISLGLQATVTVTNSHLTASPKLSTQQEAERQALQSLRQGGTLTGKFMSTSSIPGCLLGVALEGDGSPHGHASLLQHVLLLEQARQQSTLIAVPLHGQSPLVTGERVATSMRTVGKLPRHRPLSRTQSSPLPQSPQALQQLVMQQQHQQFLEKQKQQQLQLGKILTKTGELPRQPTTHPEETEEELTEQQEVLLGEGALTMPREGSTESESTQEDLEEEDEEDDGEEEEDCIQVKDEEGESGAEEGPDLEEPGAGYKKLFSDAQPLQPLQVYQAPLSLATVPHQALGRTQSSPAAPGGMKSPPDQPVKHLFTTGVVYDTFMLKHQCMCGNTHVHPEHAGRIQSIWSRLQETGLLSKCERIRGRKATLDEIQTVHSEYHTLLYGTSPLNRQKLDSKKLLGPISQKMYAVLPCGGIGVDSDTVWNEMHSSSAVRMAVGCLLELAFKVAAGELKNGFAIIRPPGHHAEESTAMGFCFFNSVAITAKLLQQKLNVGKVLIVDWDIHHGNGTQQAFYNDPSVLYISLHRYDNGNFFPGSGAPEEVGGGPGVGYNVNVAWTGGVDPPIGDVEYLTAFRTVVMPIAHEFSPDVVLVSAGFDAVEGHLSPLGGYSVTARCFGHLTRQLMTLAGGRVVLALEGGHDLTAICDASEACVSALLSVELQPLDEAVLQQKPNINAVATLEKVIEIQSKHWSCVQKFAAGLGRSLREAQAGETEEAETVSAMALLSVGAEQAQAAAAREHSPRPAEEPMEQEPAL", "assay": "Inhibition of HDAC5"}, "[1]": {"molecular_target": "T1, NAD-dependent protein deacetylase sirtuin-1 (Homo sapiens, UniProt Q96EB6)", "T1 sequence (Q96EB6 whole entry)": "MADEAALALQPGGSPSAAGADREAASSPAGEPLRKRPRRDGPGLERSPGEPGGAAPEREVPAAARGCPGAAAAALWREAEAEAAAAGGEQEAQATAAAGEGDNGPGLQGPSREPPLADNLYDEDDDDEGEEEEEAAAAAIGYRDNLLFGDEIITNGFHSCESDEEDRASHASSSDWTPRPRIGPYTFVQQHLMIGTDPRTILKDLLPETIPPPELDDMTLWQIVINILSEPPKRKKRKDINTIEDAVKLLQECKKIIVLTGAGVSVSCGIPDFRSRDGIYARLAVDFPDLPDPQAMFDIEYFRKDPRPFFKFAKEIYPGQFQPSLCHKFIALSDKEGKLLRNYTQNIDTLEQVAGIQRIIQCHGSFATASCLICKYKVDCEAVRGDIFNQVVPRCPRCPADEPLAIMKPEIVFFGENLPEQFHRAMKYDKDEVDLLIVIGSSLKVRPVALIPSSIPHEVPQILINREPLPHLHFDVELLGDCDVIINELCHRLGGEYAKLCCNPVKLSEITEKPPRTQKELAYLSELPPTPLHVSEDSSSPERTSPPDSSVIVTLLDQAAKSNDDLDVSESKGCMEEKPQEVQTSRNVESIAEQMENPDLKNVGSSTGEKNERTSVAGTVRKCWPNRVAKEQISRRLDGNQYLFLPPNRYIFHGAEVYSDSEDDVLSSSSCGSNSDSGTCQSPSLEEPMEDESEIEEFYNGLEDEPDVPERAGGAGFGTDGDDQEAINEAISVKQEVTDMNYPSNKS", "assay": "Inhibition of human recombinant SIRT1 using Fluor de Lys-SIRT as substrate incubated for 60 mins prior to substrate addition measured after 60 mins by fluorimetric analysis", "how_it_was_run": "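Human recombinant SIRT1 run the same way: 60 min at 37 °C with 1 mM NAD⁺ and serial compound dilutions, then 25 μM Fluor de Lys-SIRT substrate for 60 min. Stopped with nicotinamide-containing Developer II and read 45 min later at ex 360/em 460 nm. IC₅₀ from logit regression of % inhibition vs control; means of ≥3 experiments.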"}, "[2]": {"molecular_target": "T2, NAD-dependent protein deacetylase sirtuin-2 (Homo sapiens, UniProt Q8IXJ6)", "T2 sequence (Q8IXJ6 whole entry)": "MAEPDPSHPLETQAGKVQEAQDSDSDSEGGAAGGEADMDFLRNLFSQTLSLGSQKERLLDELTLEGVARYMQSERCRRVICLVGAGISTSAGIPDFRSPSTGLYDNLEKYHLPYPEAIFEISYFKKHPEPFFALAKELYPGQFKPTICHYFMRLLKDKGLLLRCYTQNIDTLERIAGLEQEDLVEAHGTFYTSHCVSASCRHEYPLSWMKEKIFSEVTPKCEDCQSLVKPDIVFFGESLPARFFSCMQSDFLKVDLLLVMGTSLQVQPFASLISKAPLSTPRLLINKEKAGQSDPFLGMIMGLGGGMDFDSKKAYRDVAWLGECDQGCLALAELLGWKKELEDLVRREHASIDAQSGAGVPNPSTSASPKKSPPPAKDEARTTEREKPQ", "assay": "Inhibition of human recombinant SIRT2 using Fluor de Lys-SIRT as substrate incubated for 60 mins prior to substrate addition measured after 60 mins by fluorimetric analysis", "how_it_was_run": "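Human recombinant SIRT2 preincubated with 1 mM NAD⁺ and serial compound dilutions for 60 min at 37 °C, then 25 μM Fluor de Lys-SIRT substrate added. Reaction stopped at 60 min with Developer II containing nicotinamide. Fluorescence read 45 min later at ex 360/em 460 nm. % inhibition taken against control wells. IC₅₀ obtained by regression of log[Inh] vs logit % inhibition; means of ≥3 experiments.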"}, "Histone deacetylase 8": {"molecular_target": "T3, Histone deacetylase 8 (Homo sapiens, UniProt Q9BY41)", "T3 sequence (Q9BY41 whole entry)": "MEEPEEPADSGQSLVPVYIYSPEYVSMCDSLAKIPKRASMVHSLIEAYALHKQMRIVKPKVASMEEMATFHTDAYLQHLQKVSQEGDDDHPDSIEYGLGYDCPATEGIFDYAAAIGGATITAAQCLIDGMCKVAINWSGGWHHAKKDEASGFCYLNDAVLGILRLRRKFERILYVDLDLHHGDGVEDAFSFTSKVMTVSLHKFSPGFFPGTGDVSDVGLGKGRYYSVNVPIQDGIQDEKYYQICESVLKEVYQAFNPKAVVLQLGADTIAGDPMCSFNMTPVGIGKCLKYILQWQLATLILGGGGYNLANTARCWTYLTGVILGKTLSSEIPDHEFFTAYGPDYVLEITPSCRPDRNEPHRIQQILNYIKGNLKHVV", "assay": "Inhibition of HDAC8"}, "Histone deacetylase 4": {"molecular_target": "Histone deacetylase 4 (Homo sapiens, UniProt P56524)", "sequence (P56524 whole entry)": "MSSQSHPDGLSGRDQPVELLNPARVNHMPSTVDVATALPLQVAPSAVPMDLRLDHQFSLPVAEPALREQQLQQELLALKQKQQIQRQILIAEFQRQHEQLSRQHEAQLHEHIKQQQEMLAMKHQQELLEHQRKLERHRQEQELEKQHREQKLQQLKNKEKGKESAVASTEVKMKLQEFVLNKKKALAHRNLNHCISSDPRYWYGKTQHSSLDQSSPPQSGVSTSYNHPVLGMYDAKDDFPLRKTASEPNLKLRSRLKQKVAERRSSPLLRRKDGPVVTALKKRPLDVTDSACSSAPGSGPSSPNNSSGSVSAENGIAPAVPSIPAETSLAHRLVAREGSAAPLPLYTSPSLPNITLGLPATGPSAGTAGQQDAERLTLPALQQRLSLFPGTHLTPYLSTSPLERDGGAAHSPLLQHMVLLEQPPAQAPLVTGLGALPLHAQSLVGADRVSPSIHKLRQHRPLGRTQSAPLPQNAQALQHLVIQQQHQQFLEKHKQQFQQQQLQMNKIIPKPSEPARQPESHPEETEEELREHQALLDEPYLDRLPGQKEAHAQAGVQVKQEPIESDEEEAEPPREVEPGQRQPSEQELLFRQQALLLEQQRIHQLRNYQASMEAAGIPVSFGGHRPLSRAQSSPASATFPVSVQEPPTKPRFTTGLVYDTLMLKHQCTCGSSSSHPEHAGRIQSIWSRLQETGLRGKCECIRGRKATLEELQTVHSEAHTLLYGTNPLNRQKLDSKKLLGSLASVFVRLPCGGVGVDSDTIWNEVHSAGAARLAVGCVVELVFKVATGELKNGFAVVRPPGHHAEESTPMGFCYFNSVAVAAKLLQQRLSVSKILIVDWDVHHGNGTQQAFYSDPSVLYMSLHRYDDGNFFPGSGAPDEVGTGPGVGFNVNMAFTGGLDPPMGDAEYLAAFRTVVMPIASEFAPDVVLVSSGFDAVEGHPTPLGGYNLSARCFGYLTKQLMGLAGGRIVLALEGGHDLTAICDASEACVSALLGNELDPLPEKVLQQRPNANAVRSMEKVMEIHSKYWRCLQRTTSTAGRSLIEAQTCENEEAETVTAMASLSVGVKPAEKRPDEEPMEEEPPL", "assay": "Inhibition of HDAC4"}}, "data": [{"smiles": "NC(=O)c1ccccc1Nc1cccc(OCCc2ccccc2)c1", "values": [{"measurement": "IC50", "setting": "Histone deacetylase 1", "result": "> 30", "unit": "µM"}, {"measurement": "IC50", "setting": "Cytochrome P450 2D6", "result": "> 10", "unit": "µM"}, {"measurement": "IC50", "setting": "Histone deacetylase 5", "result": "> 30", "unit": "µM"}, {"measurement": "IC50", "setting": "[1]", "result": "> 100", "unit": "µM"}, {"measurement": "IC50", "setting": "[2]", "result": 1, "unit": "µM"}, {"measurement": "IC50", "setting": "Histone deacetylase 8", "result": "> 30", "unit": "µM"}, {"measurement": "IC50", "setting": "Histone deacetylase 4", "result": "> 30", "unit": "µM"}]}]}
